# Screens (PubChem BioAssay)
# Kir21 inh: inhibitors of mouse Kir2.1 inward-rectifier potassium channel | B-score at 10 µM | hit rate 0.85% among 310,000 | HEK293-Kir2.1, FluxOR thallium flux fluorescence; hits give low values;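 active = fluorescence ratio B-score at or below minus 3 SD of library scores, with starting-brightness B-score within 2 SD, cut at about -4.2 in these data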;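 note: channel flux triggered by added potassium and thallium sulfate stimulus; B-score of peak minus minimum fluorescence over baseline after thallium stimulus; more negative B-score means stronger Kir2.1 block with less thallium influx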
# TRPC4 potent: positive allosteric modulators of TRPC4, primary screen, cell-based, mouse TRPC4beta, HEK293 mu-opioid, Fluo-4 calcium; Short transient receptor potential channel 4 (Mus musculus), Q9QUQ5; DAMGO EC20, Fluo-4 Ca2+ flux; hits give high values; B-score at 10 µM; hit rate 0.42% among 310,000;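 active = B-score of calcium response area above 5 SD of library B-scores, with initial fluorescence ratio within 5 SD of library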;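 note: B-score of integrated fluorescence ratio over time as area under calcium response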
# Target sequence (Q9QUQ5 whole entry, looked up): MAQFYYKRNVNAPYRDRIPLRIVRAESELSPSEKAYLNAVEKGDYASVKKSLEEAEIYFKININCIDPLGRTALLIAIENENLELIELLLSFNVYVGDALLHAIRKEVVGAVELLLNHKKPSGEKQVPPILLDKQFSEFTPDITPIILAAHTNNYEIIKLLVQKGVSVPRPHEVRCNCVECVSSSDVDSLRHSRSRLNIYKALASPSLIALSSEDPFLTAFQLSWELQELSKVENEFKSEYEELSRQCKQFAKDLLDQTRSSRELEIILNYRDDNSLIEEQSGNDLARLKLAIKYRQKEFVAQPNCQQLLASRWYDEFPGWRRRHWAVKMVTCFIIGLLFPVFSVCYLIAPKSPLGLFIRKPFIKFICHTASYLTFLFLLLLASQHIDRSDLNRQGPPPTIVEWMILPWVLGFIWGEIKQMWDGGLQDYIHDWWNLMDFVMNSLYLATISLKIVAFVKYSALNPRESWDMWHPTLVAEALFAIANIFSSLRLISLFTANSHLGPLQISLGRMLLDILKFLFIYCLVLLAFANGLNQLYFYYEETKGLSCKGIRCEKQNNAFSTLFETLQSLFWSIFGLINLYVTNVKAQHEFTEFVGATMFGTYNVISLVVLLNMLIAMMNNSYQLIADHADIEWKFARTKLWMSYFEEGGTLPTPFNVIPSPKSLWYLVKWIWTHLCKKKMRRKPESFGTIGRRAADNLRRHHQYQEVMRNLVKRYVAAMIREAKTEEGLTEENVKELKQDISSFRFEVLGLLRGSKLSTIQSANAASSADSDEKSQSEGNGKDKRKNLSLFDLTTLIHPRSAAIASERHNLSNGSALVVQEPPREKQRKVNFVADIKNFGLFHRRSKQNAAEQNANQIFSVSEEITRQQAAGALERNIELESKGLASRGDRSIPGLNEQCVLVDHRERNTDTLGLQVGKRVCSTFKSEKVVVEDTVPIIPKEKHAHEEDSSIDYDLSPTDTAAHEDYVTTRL
# TRPC6 act: mouse TRPC6 channel activators, primary screen, cell-based, HEK293, membrane potential dye; AID 2550, 2010; Short transient receptor potential channel 6 (Mus musculus), Q61143; hit rate 0.13% among 310,000; HEK293-TRPC6 membrane potential dye fluorescence; hits give high values; B-score at 10 µM;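 active = B-score of the integrated fluorescence ratio above library mean plus 3 SD, and starting fluorescence ratio within library mean plus 5 SD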;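 note: higher score means more depolarization so channel activation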
# TRPC4 agonist: activators of mouse TRPC4 channel, primary screen, Fluo4 calcium, HEK293 TRPC4beta/mu-opioid cells; Short transient receptor potential channel 4 (Mus musculus), Q9QUQ5; Fluo4 calcium fluorescence; hits give high values; B-score at 10 µM; hit rate 0.49% among 310,000; AID 2237, 2010;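 active = B-score above 5 SD of library B-scores, and initial fluorescence ratio not above library mean plus 5 SD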;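 note: positive B-score marks a calcium rise read as TRPC4 activation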
#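 Incubation: 45 min room-temperature Fluo4 loading, 110 s read / System: HEK293 cells stably co-expressing mouse TRPC4beta and mu-opioid receptor / Signal: Fluo4 fluorescence, kinetic / Control set: buffer (low) and maximal DAMGO (high) / Measure: integrated baseline-normalised fluorescence ratio, converted to per-well B score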
# TRPC4 inh: inhibitors of mouse TRPC4 channel, primary screen, Fluo4 calcium, HEK293 TRPC4beta/mu-opioid cells; Short transient receptor potential channel 4 (Mus musculus), Q9QUQ5; DAMGO-evoked Fluo4 calcium flux; hits give low values; B-score at 10 µM; hit rate 0.39% among 300,000;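 active = B-score over 3 SD under the library average, no early fluorescence shift, positive overall ratio signal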
#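 Assay system: Stable TRPC4beta/mu-opioid receptor HEK293 cells | Reagent: DAMGO in two steps, submaximal then maximal | Compound dosing: Single concentration per test compound | Signal: Fluo4 Ca2+ flux fluorescence | Evaluation: Per-well B score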
# TRPC6 inhibitor: mouse TRPC6 channel inhibitors, primary screen, cell-based, HEK293, membrane potential dye. B-score at 10 µM. hit rate 1.1% among 310,000. ACh-evoked depolarization; hits give low values;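 active = B-score under library mean minus 3 SD, initial fluorescence not abnormally high, positive integrated signal ratio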;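 note: B-score derived from integrated fluorescence ratio over the kinetic read; more negative B-score means stronger inhibition of depolarization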
# TRPC4 sel inh 2: second check of whether TRPC6 inhibitors also affect mouse TRPC4; HEK293 TRPC4/MOR, membrane potential dye fluorescence; channel activated by saturating DAMGO dose; inhibition, % at 10 µM; hit rate 42% among 920; shares compounds with TRPC6 inhibitor;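 active = compounds whose fluorescence signal differed from control wells by over 3 SD, either direction, in both duplicate plates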
# TRPC4 spec: mouse TRPC4 modulation by TRPC6 hits, confirmation, selectivity assay for TRPC6 inhibitor project, cell-based, HEK293 TRPC4/mu-opioid, membrane potential dye. shares compounds with TRPC6 inhibitor. membrane potential fluorescence. activity change, negative = inhibition, % at 10 µM. hit rate 61% among 920;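 active = rise or fall in signal beyond 3 SD of buffer-only wells in both replicate plates, either sign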;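 note: integrated kinetic ratio of fluorescence range over baseline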
# HEK293 MPD ctr 2-1: nonspecific membrane potential effects, parental HEK293, confirmation, counter-screen for TRPC6 inhibitor project, cell-based, second counter screen; shares compounds with TRPC6 inhibitor; parental HEK293 membrane potential dye fluorescence; maximal acetylcholine challenge after compound addition; signal change vs control, % at 10 µM; hit rate 31% among 920;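 active = membrane potential signal moving either way by over 3 SD of the maximum-effect control, in both duplicate plates, meaning non-specific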
# HEK293 MPD ctr-1: membrane potential modulation in parental HEK293, confirmation, counter-screen for TRPC6 inhibitor project, cell-based; shares compounds with TRPC6 inhibitor; parental HEK293 membrane potential dye fluorescence; membrane potential signal change, % at 10 µM; hit rate 60% among 920;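 active = membrane potential signal shifting up or down by more than 3 SD of buffer-only wells, on both duplicate plates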
# HEK293 MPD ctr-2: parental HEK293 membrane potential modulation, confirmation, counter-screen for TRPC6 modulator project, cell-based | hit rate 51% among 2,400 | AID 488924, 2010 | membrane potential dye fluorescence | shares compounds with TRPC6 inhibitor | membrane potential signal change, % at 10 µM;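 active = membrane potential signal moves up or down beyond 5 SD from buffer-only wells, on both duplicate plates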
# HEK293 MPD ctr 2-2: second check of TRPC6 modulator effects in parental HEK293 cells; AID 488926; shares compounds with TRPC6 inhibitor; hit rate 14% among 2,400; inhibition, % at 10 µM; membrane potential dye fluorescence; after compound, maximal acetylcholine stimulation;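 active = membrane potential signal drops by more than 5 SD from the mean control signal, in both duplicate plates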;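 note: plate controls were acetylcholine ECmax control wells for no effect and buffer only wells for full effect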
# TRPC4/MOR mod: TRPC4 modulation by TRPC6 hit compounds, confirmation, selectivity assay for TRPC6 modulator project, cell-based, HEK293 TRPC4/mu-opioid, membrane potential dye, mouse. shares compounds with TRPC6 inhibitor. membrane potential fluorescence. percent change from control (negative = decrease, positive = increase), % at 10 µM. hit rate 69% among 2,400. AID 488927, 2010;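 active = membrane potential signal moved up or down beyond 5 SD of buffer control wells, in both duplicate plates, actives on both sides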;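 note: plate controls were assay buffer wells for no effect and DAMGO maximal-effect wells for full effect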
# TRPC4 ctr inh 2: second selectivity test of TRPC6 modulators against mouse TRPC4 | inhibition, % at 10 µM | HEK293 TRPC4/mu-opioid, membrane potential dye fluorescence; stimulated with maximal-effect DAMGO | AID 488928 | hit rate 55% among 2,400 | shares compounds with TRPC6 inhibitor;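 active = drop in membrane potential signal beyond 5 SD of the control wells in both duplicate plates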;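 note: TRPC4 counter screen for TRPC6 hits run under conditions tuned for TRPC6 not TRPC4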
# TRPC6 inh conf: mouse TRPC6 channel inhibitors, confirmation, HEK293 cells, membrane potential dye, duplicate. shares compounds with TRPC6 inhibitor. ACh-evoked depolarization. inhibition, % at 10 µM. hit rate 43% among 3,300;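 active = fluorescence ratio falls more than 5 SD below the full-stimulation control mean, in both duplicate runs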;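 note: integrated fluorescence ratio of peak minus minimum over baseline after agonist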
# TRPC6 act confirm: mouse TRPC6 channel activators, confirmation, HEK293 cells, membrane potential dye, duplicate. HEK293-TRPC6 membrane potential dye fluorescence, FDSS. hit rate 11% among 2,800. AID 488961, 2010. activation, % at 10 µM. shares compounds with TRPC6 inhibitor;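 active = ratio signal rise beyond 5 SD above unstimulated control wells' mean, seen in both duplicate runs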;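 note: plate controls were buffer EC0 wells for no effect and acetylcholine ECmax response for full effect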
# An asterisk follows results filed as active; i = inactive; / = no result shown. In the library only some 2.9% were active in any assay of this set; here they are far more common.
SMILES,Kir21 inh,TRPC4 potent,TRPC6 act,TRPC4 agonist,TRPC4 inh,TRPC6 inhibitor,HEK293 MPD ctr-2,HEK293 MPD ctr 2-2,TRPC4/MOR mod,TRPC4 ctr inh 2,TRPC6 inh conf,TRPC6 act confirm,others
CNCc1c(OCc2ccccc2)ccc2ccccc12,-0.25,i,i,i,-6*,-7*,/,/,/,/,i,/,TRPC4 sel inh 2=44%*;TRPC4 spec=29%*;HEK293 MPD ctr 2-1=i;HEK293 MPD ctr-1=12%*
COc1ccc(-n2nc(C(=O)NCC(=O)NCCCN3CCOCC3)c3ccccc3c2=O)c(OC)c1,1.3,i,i,i,i,i,/,/,/,/,/,/,
O=C(Nc1ccccc1N1CCN(C(=O)c2ccccc2)CC1)c1ccc(Cl)cc1,-0.77,i,i,i,i,i,/,/,/,/,/,/,
Cc1ncc([N+](=O)[O-])n1CC(=O)Nc1cc(Cl)ccc1Cl,-0.31,i,i,i,i,i,/,/,/,/,/,/,
CCN(CC)CCSc1nnc2c3cc(F)ccc3n(Cc3ccccc3)c2n1,-1.9,i,i,i,i,-5.9*,-78%*,i,i,78%*,i,i,
N=c1c(C(=O)NCc2ccccc2)cc2c(=O)n3ccccc3nc2n1Cc1ccco1,1.3,i,i,i,i,i,/,/,/,/,/,/,
Oc1sc(C=Nc2ccccc2)c2ccccc12,-2.1,i,13*,i,i,i,322%*,i,139%*,46%*,i,i,
CCCCc1nnc(NC(=O)COc2ccc3c(C)cc(=O)oc3c2)s1,-0.05,i,i,i,i,i,/,/,/,/,/,/,
Cc1cccc(-c2nc(=S)c3c(n2Cc2ccco2)CCCC3)c1,0.07,i,i,i,i,-6.3*,184%*,i,42%*,i,i,/,
COc1ccc2c(c1)Sc1ccccc1N2CCN(C)C,-0.88,i,i,50*,i,-5.1*,i,i,39%*,82%*,52%*,i,
COc1cnc(-c2ccccn2)nc1N(C)c1ccccc1,-0.62,i,i,i,i,-5.9*,-59%*,i,i,28%*,i,i,
NCC1CC2c3ccccc3C1c1ccccc12 (stereo unspecified),-1,i,i,i,i,i,/,/,/,/,/,/,
CN(C)CCn1c(=N)n(CC(O)c2ccc(Cl)c(Cl)c2)c2ccccc21 (stereo unspecified),-6.9*,i,i,i,i,-5.3*,i,i,58%*,78%*,i,i,
CCN1CCCC1CNC(=O)c1ccc(Sc2ccccc2Cl)c([N+](=O)[O-])c1 (stereo unspecified),-0.86,i,i,i,i,-7.1*,i,i,i,44%*,42%*,i,
Cc1c(F)cccc1NS(=O)(=O)c1ccc2c(c1)c(C)cc(=O)n2C,-2.6,i,i,i,i,-6.8*,/,/,/,/,i,i,TRPC4 sel inh 2=i;TRPC4 spec=i;HEK293 MPD ctr 2-1=i;HEK293 MPD ctr-1=i
Cc1cnc(C(=O)N2CCCC(C(=O)c3ccc(Cl)cc3C)C2)cn1 (stereo unspecified),0.5,i,i,i,i,-5.3*,i,i,14%*,i,46%*,/,
c1ccc(Oc2cccc(OCCCCN3CCCC3)c2)cc1,-3,i,i,i,i,-8.6*,/,/,/,/,i,/,TRPC4 sel inh 2=i;TRPC4 spec=5.8%*;HEK293 MPD ctr 2-1=262%*;HEK293 MPD ctr-1=5.1%*
CCOc1ccc(Nc2nnc(Cc3ccc(OC)cc3)c(=O)[nH]2)cc1,-0.55,i,i,i,i,i,/,/,/,/,/,/,
OC(c1cccs1)(c1cccs1)C1C[N+]2(CF)CCC1CC2 (stereo unspecified),-0.65,i,i,i,i,-6.4*,i,i,i,i,40%*,i,
O=C(NC1CCCCC1)c1ccc(CNc2ccccc2)o1,-2.2,i,i,i,i,i,/,/,/,/,/,/,
[O-][N+]1=c2ccc(Nc3ccccc3)cc2=NC12CCCCC2,1.3,i,i,i,i,-6.7*,-206%*,i,-29%*,41%*,i,i,
